Compound activity from PubChem.
PMI act satM6P – activators of human phosphomannose isomerase at near-saturating mannose 6-phosphate; coupled PMI enzyme assay, resazurin fluorescence, 20 min; hits give high values; 1 = untreated enzyme, 0 = substrate-free blank; activation factor at 20 µM; 190,000 tested, 0.34% active; AID 1216;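 active = activation factor of 2 or more at 20 µM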
Target sequence (P34949 whole entry, looked up): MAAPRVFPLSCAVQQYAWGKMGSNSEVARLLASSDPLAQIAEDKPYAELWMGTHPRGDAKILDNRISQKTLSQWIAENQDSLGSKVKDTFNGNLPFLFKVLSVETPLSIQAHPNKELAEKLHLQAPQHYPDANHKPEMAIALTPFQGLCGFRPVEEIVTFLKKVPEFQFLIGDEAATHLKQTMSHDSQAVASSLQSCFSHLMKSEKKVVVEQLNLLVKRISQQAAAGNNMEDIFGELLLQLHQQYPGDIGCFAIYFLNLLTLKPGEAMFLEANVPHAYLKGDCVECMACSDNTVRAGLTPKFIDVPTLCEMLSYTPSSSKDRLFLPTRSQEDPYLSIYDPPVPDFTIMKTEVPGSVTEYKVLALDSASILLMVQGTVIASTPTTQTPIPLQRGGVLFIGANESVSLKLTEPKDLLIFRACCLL
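Test system: human phosphomannose isomerase with PGI, G6PDH, diaphorase coupling enzymes / Doses: 20 µM compound, 1% DMSO / Times: enzyme reaction with compound 20 min at room temperature / Measured by: Diaphorase-driven resazurin-to-resorufin fluorescence, excitation 544, emission 590 nm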
PMI act – phosphomannose isomerase (human) activation; 190,000 tested, 0.005% active; purified human PMI, coupled resazurin fluorescence, 20 min; hits give high values; 1 = vehicle control, 0 substrate-free wells; P34949; activation factor at 20 µM; AID 1214;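 active = activation factor of 2 or more at 20 µM, relative to plate controls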
Diaphorase act – counter-screen for diaphorase-based assays: diaphorase activators and chemical reducers; Diaphorase/resazurin coupled assay, resorufin fluorescence, 16 min; hits give high values; 1 = vehicle wells, 0 = NADH-free wells; activation factor at 20 µM; 190,000 tested, 0.005% active;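 active = diaphorase activity raised at least twofold by the compound at 20 µM; inactive = activation factor below 2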
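Material: bacterial diaphorase enzyme (C. kluyveri); amount: enzyme 0.07 U/mL final; reagent: NADH substrate 0.114 mM plus resazurin dye 0.1 mM, final; doses: single compound dose of 20 µM, 1% DMSO final; timing: 16 min enzyme reaction, ambient temperature; measured by: fluorescence of resorufin, 544 nm excitation, 590 nm emission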
WT yeast gro inh – growth inhibition of WT yeast, mitochondrial fusion screen. AID 1362. mitochondrial fusion phenotypic screen, WT strain. 190,000 tested, 2.1% active. inhibition, % at 10 µM; in the data active = inhibition above about 58%; tested in S. cerevisiae
L major viab – Leishmania major promastigote growth inhibition | Leishmania major promastigotes, resazurin fluorescence viability | AID 1063 | 200,000 tested, 9% active | inhibition, % at 10 µM; in the data active = inhibition above about 50%;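 also: promastigotes grown with compound for 44 hours at 28 °C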
Large screens that a line does not name were inactive. An excerpt weighted towards active compounds, which were near 10% of everything screened.

Cc1ccc2cc3cc(C(=O)N(CC(=O)NC4CCCC4)c4cccc(C)c4C)sc3nc2c1	L major viab 51
Cc1ccc(S(=O)(=O)Nc2nc3ccccc3nc2NCc2ccco2)cc1	none
c1ccc(C2=Nc3ccccc3OC2)cc1	L major viab 69
Cc1cccc(-c2cc(C(=O)Nc3sc(C)c(C)c3C(N)=O)c3ccccc3n2)c1	none
COC(=O)COc1cccc(NC(=O)c2ccccc2)c1	none
Fc1ccc(Oc2ncccn2)c(F)c1	none
O=C(O)c1ccc(-n2cc(-c3cc4ccccc4oc3=O)[nH]c2=S)cc1	PMI act satM6P 2.4
CN1CCN(C(=S)NC(=O)c2ccc(S(=O)(=O)N3CCOCC3)cc2)CC1	none
CCOc1ccc(NC(=O)CN2CCN(C3c4ccccc4-c4ccccc43)CC2)cc1	L major viab 90
Cc1ccc(C(=O)NCC(=O)N/N=C/c2sccc2C)cc1[N+](=O)[O-]	none
Nn1c(SCC(=O)NC(=O)NCc2ccco2)nnc1-c1ccc(OC(F)F)cc1	none
CCOCCCNC(=S)NC1CC2CCC(C1)N2Cc1ccccc1 (stereo not drawn)	L major viab 88 (no result: PMI act satM6P, PMI act, Diaphorase act)
O=c1c2ccccc2nc(-c2ccccc2)n1CCN1CCOCC1	none
Nc1nc(COc2ccc(F)cc2Cl)nc(N2CCCCC2)n1	none
CC1=C(C)CC(C(=O)Nc2ccc(C(N)=O)cc2)C(C(=O)O)C1 (stereo not drawn)	none
O=C1NCCC/C1=N/Nc1ccc(F)cc1	PMI act satM6P 2.2
COc1cc(/C=C(\C#N)C(=O)NCC2CCCO2)ccc1OC(C)C (stereo not drawn)	L major viab 78.5
Nc1cc(C(=O)O)c(Oc2ccc(Cl)cc2Cl)cc1C(=O)O	none
O=C(C[n+]1cc(-c2ccc(F)cc2)n2c1CCC2)Nc1nc(-c2ccccc2)cs1	L major viab 80.8
Cc1ccc(N2CCC(N3CCN(C4CCCCC4)C(CCO)C3)CC2)cc1 (stereo not drawn)	L major viab 53.5
O=S(=O)(c1cccc2nonc12)N1CCCCCC1	none
COc1ccccc1NC(=O)/C(=C/c1cccc([N+](=O)[O-])c1)c1ccccc1	L major viab 89.3
C/C(=N\NC(=O)Cn1c(-c2ccccn2)nc2ccccc21)c1cccc(O)c1	none
Cc1c(C(=O)Nc2ccc(-c3nnc4n3CCCCC4)cc2)oc2ccc(Br)cc12	none
O=C(Nc1cccc2ccccc12)c1ccc([N+](=O)[O-])s1	L major viab 100.3
Cc1cc(NC(=O)/C=C/C(=O)N(CC(=O)NC2CCCC2)c2cccc3ccccc23)no1	L major viab 95.7
Cc1ccnc(NS(=O)(=O)c2ccc(N=CC3=C(O)CC(C)(C)CC3=O)cc2)n1	WT yeast gro inh 67
CCN(CC)CCN(CC(=O)N(C1CCCCC1)C1CCCCC1)C(=O)c1ccco1	none
CCOC(=O)c1cccc2c1-c1ccccc1/C2=N/O	WT yeast gro inh 73
CCOC(=O)c1c(C)[nH]c(C)c1C(=O)COC(=O)c1cc2ccccc2cc1OC	L major viab 64
COc1ccc(Cl)cc1NC(=O)CSc1nncn1-c1cccnc1	none
O=C(c1ccccc1)N(Cc1cccs1)C1CCS(=O)(=O)C1 (stereo not drawn)	none
CC1=Nc2ccccc2/C1=C/c1nc(-c2ccc(C)s2)oc1O	none
CSc1nc2ccccc2cc1/C=C(\C#N)c1ccccc1	none
CCc1ccc(OCC(O)CN2CCC(CN3C(=O)c4cccc5cccc(c45)C3=O)CC2)cc1 (stereo not drawn)	L major viab 100
CC12CCC(c3c(C(=O)O)nn(-c4ccc(F)cc4)c31)C2(C)C (stereo not drawn)	WT yeast gro inh 59.4
O=C(O)c1cn(-c2ccc(N3CCCC3)c(F)c2)c2c(F)c(F)c(F)cc2c1=O	WT yeast gro inh 78.0
CC(CN(C)Cc1ccccc1)OC(=O)c1ccccc1F (stereo not drawn)	none
OCC1(CCOc2ccccc2)CCN(CC2=Cc3cc(Cl)ccc3OC2)CC1	WT yeast gro inh 89.7, L major viab 94.0
CC1=NN(C(=O)COc2ccccc2C)C(O)(c2ccc(Cl)cc2)C1 (stereo not drawn)	none
COC(=O)COc1cccc(NC(=O)c2cccs2)c1	L major viab 61
Cc1ccc(-c2[nH]nc3c2C(c2cccnc2)C(C#N)=C(N)O3)cc1 (stereo not drawn)	L major viab 71
Cn1c(=O)c(C(=O)COC(=O)c2cc(C(F)(F)F)nc3ccccc23)c(N)n(Cc2ccccc2)c1=O	none
Cc1ccc(C(=O)/C=C/c2ccc(Br)cc2)o1	L major viab 78.9
COc1ccc(-n2nnc3c(=O)n(CC(=O)Nc4cc(C)on4)cnc32)cc1OC	none
CC(=O)Nc1sc(C)c(C)c1C(=O)OCC(=O)Nc1cc(S(=O)(=O)N2CCCCC2)ccc1Cl	none
O=C(COC(=O)C1COc2ccccc2O1)NC(=O)NC1CCCC1 (stereo not drawn)	none
O=C1CNC(=O)N1CC(=O)N1CCCc2ccccc21	none
